Experimental findings from ChEMBL document CHEMBL1909628, “Discovery of 6-substituted indole-3-glyoxylamides as lead antiprion agents with enhanced cell line activity, improved microsomal stability and low toxicity” (Eur J Med Chem, 2011) are described below.

The nature of data set [1]: Metabolic stability in mouse liver microsomes assessed as compound remaining after 30 mins by HPLC analysis. It is filed as ADME, Microsome. As to conditions: read-out: Stability. In outline: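 Mouse liver microsomes (0.5 mg/mL stock) in 0.2 M potassium phosphate pH 7.0 with DL-isocitrate, MgCl2 and isocitrate dehydrogenase. Preincubated 5 min at 37 °C, then started with NADPH. Sampled at t=0 and after 30 min at 37 °C, quenched in ice-cold acetonitrile with internal standard. Analysed by C18 HPLC, UV at 267 nm, in triplicate.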

The nature of data set [2]: Antiprion activity against PrPsc infected in mouse SMB.s15 cells assessed as complete clearance of PrPSc after 5 days by dot blot analysis. It is filed as cell-based. As to conditions: SMB.s15, 120 h. In short, it runs like this: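 SMB.s15 cells (scrapie-infected, mesodermal origin) in Medium 199 with 10% newborn calf and 5% fetal calf serum, seeded at 12,000 cells/well, 24 h attachment. Compound added from DMSO stock via HBSS dilution, 5 days at 37 °C. Lysates dot-blotted, proteinase K digestion (1 h, 37 °C), guanidine thiocyanate, anti-PrP 6H4 mAb, ECL. Triplicate, PrPSc relative to DMSO-only control.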

Data set [3] is described as follows: (§1) Toxicity in zebrafish assessed as mortality rate at 5 uM measured after 72 hrs. Type of data set: organism-based, Danio rerio. Conditions: in vivo, read-out: Activity. In outline:
(§2)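 AB wild-type zebrafish embryos dechorionated with pronase at 48 hpf, 3 per well in methylene blue-free E3 medium. Dosed at 5 uM from 10 mM DMSO stocks (1% v/v DMSO). Kept at 28 °C for 72 h without food; survival scored at day 5 versus vehicle controls. Two experiments, each in triplicate.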

For another data set, the system named is ScN2a. In words: Cytotoxicity against mouse ScN2a cells up to 32 uM. Type of data set: cell-based. In short, it runs like this:
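ScN2a cells seeded separately in 96-well plates. Calcein cell viability assay run in parallel with the ELISA screen, up to 32 uM maximum.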

A short description of data set [4]: (§3) Toxicity in zebrafish assessed as organism survival at 5 uM treated at 48 hrs post-fertilization measured after 3 days. It is filed as organism-based, Danio rerio. Conditions: in vivo. In outline: as §2
Data set [5] in a line: Cytotoxicity against mouse SMB.s15 cells at 20 uM after 5 days by MTT assay. Type of data set: cell-based. Conditions: smb.s15, 120 h. In short, it runs like this: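 SMB.s15 cells at 12,000 cells/well, exposed to compound for 5 days at 37 °C (DMSO stock diluted via HBSS into medium). Viability measured by MTT assay per the reagent's standard protocol.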
Data set [6] is described as follows: Antiprion activity against PrPsc infected in mouse ScN2a cells assessed as complete clearance of PrPSc after 5 days by ELISA. Conditions: 120 h. Type of data set: cell-based. In short, it runs like this: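 ScN2a cells (N2a infected with RML prion strain) seeded at 4×10^5 cells/well in MEM with 10% FBS, GlutaMax, geneticin. Compound added 4 h after seeding, 0.5% final DMSO, 5 days at 37 °C. Lysates captured on D18 Fab-coated ELISA plates overnight at 4 °C, HRP-D13 detection, ABTS, absorbance at 405 nm. Dose-response curves from three independent experiments.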
(In an ELISA, binding on a coated surface is turned into a signal by an enzyme label.)

The species named for data set [7] is Danio rerio. In words: Toxicity in zebrafish assessed as induction of apoptosis at 5 uM treated at 48 hrs post-fertilization measured after 3 days by acridine orange staining method. It is filed as organism-based. As to conditions: in vivo, 72 h. In short, it runs like this:
(§4)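 Zebrafish larvae dosed at 5 uM from 48 hpf for three days (28 °C, E3 medium, 1% DMSO). Stained with acridine orange at 1 mg/mL in E3 for 30 min, then washed 3 × 10 min. Anesthetized with tricaine, mounted in 1% low-melt agarose with tricaine, and examined by microscopy for apoptosis and deformities.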

Data set [8] is filed under the species Danio rerio. The experiment in a line: Toxicity in zebrafish assessed as swim bladder deformities at 5 uM treated at 48 hrs post-fertilization measured after 3 days by acridine orange staining method. It is filed as organism-based. Conditions: in vivo, 72 h. In outline:
as §4

Data set [9] is filed under the species Danio rerio. The experiment in a line: Toxicity in zebrafish assessed as otic capsule deformities at 5 uM treated at 48 hrs post-fertilization measured after 3 days by acridine orange staining method. It is filed as organism-based. Conditions: in vivo, 72 h. In outline:
as §4

Data set [10] is filed under the species Danio rerio. The experiment in a line: Toxicity in zebrafish assessed as yolk deformities at 5 uM treated at 48 hrs post-fertilization measured after 3 days by acridine orange staining method. As to conditions: in vivo, 72 h. Type of data set: organism-based. In outline: as §4
The species named for data set [11] is Danio rerio. The data set is described as §3. It is filed as organism-based. Conditions: in vivo, 72 h, 5 µM. In outline: as §2
Data set [12] in a line: Solubility of the compound. It is filed as physicochemical.
For data set [13], the species on record is Danio rerio. Described as §1. As to conditions: in vivo, 72 h, 5 µM. It is filed as organism-based. In outline:
as §2

What is called EC50 is the concentration needed to bring the measured effect to its halfway point.

With `COc1ccc(NC(=O)C(=O)c2c[nH]c3ccccc23)cc1`, in data set [1], the remaining at 0.5 h turned out to be 67.9%. Further, the values for the concentration giving a half-maximal response (EC50) in [2] and in [6] were 0.011 µM and 0.091 µM, respectively. In addition, in data set [3], the mortality at 72 h, 5 µM was 20%. Moreover, the Activity result (with ScN2a; in data set [5]) was “Non-toxic” each time. Besides, the survival at 72 h, 5 µM in [4] is 100%.
On to `Cc1ccc(NC(=O)C(=O)c2c[nH]c3cc(C(C)C)ccc23)cc1`, for which the remaining at 0.5 h in [1] was 82.6%. For the same compound, the concentration for a half-maximal effect (EC50) in data set [2] worked out at 0.61 µM. Besides, the mortality at 72 h, 5 µM in [3] amounted to 20%. Further, the Activity entry (with ScN2a; in data set [5]) was “Non-toxic” in each case.
As for `COc1ccc(NC(=O)C(=O)c2c[nH]c3cc(C#N)ccc23)cc1`, the remaining at 0.5 h in data set [1] was 87.5%. The results for the concentration for a half-maximal effect (EC50) in data set [2] and in data set [6] were 0.0022 µM and 0.011 µM, respectively. The Activity result (in the data set listed under Danio rerio [7]; in the data set with ScN2a; in data set [5]; in the data set filed under Danio rerio [8]; in the data set listed under Danio rerio [9]; in the data set listed under Danio rerio [10]) was “Non-toxic” each time. Further, the survival at 72 h, 5 µM in [4] worked out at 100%.
For the compound `Cc1ccc(NC(=O)C(=O)c2c[nH]c3cc(C#N)ccc23)cc1`, in [1], the remaining at 0.5 h stood at 88.2%. Also, the concentration for a half-maximal effect (EC50) came out at 0.0109 µM in data set [2] and 0.026 µM in [6]. Further, the mortality at 72 h, 5 µM in [3] is 20%. The Activity result (in the data set with ScN2a; in data set [5]) was “Non-toxic” in each case. Also, the survival at 72 h, 5 µM in data set [4] came out at 100%.
As to `COc1ccc(NC(=O)C(=O)c2c[nH]c3cc([N+](=O)[O-])ccc23)cc1`, in data set [1], the remaining at 0.5 h came out at 90%. The EC50 in [2] turned out to be 0.0105 µM. Moreover, the Activity entry is on record as “Non-toxic” in the data set with ScN2a, “Toxic” in the data set listed under Danio rerio [11] and “Non-toxic” in data set [5].
Turning to `Cc1ccc(NC(=O)C(=O)c2c[nH]c3cc([N+](=O)[O-])ccc23)cc1`, the remaining at 0.5 h in [1] is 84.8%. The EC50 in [2] was 0.035 µM. Also, the mortality at 72 h, 5 µM in [3] is 20%. The Activity result (in the data set on ScN2a; in [5]) was “Non-toxic” each time. Moreover, the survival at 72 h, 5 µM in data set [4] was found to be 100%.
As for `O=C(Nc1ccc(-n2ccnc2)cc1)C(=O)c1c[nH]c2ccccc12`, the EC50 is 0.0013 µM in [2] and 0.016 µM in [6]. The solubility entry in data set [12] is given as “Insoluble”. Moreover, the Activity result (in the data set with ScN2a; in [5]) was “Non-toxic” throughout.
As to `O=C(Nc1ccc(-c2nnco2)cc1)C(=O)c1c[nH]c2ccccc12`, the solubility result in data set [12] is given as “Insoluble”.
In the case of `O=C(Nc1ccc(-n2cncn2)cc1)C(=O)c1c[nH]c2ccccc12`, the solubility result in data set [12] is “Insoluble”.
Same read-out and setting: under `Cn1ccc(-c2ccc(NC(=O)C(=O)c3c[nH]c4ccccc34)cc2)n1` stands “Insoluble”.
With `Cc1ccc(NC(=O)C(=O)c2c[nH]c3cc(C)ccc23)cc1`, the remaining at 0.5 h in [1] is 90.2%. Further, the EC50 in [2] came out at 0.051 µM. Further, the mortality at 72 h, 5 µM in [3] was found to be 20%. In addition, the Activity entry (in the data set with ScN2a; in data set [5]) was “Non-toxic” each time. Also, the survival at 72 h, 5 µM in data set [4] came to 100%.
In the case of `Cc1ccc2c(C(=O)C(=O)Nc3ccc(N4CCOCC4)cc3)c[nH]c2c1`, in data set [2], the EC50 turned out to be 0.0031 µM. Also, the Activity result (in the data set listed under Danio rerio [7]; in the data set on ScN2a; in data set [5]; in the data set filed under Danio rerio [8]; in the data set filed under Danio rerio [9]; in the data set filed under Danio rerio [10]) was “Non-toxic” throughout. In data set [3], the mortality at 72 h, 5 µM worked out at 20%. Also, in [4], the survival at 72 h, 5 µM came to 100%.
In the case of `COc1ccc(NC(=O)C(=O)c2c[nH]c3cc(Cl)ccc23)cc1`, the remaining at 0.5 h in [1] was 87.3%. The half-maximal effective concentration (EC50) in [2] came to 0.0099 µM. Also, the Activity result is given as “Non-toxic” in the data set with ScN2a, “Toxic” in the data set listed under Danio rerio [11] and “Non-toxic” in data set [5].
Consider `Cc1ccc(NC(=O)C(=O)c2c[nH]c3cc(Cl)ccc23)cc1`, for which, in data set [1], the remaining at 0.5 h amounted to 85.6%. Besides, the EC50 in data set [2] was found to be 0.1 µM. In data set [3], the mortality at 72 h, 5 µM worked out at 20%. Moreover, the Activity entry (in the data set on ScN2a; in [5]) was “Non-toxic” each time. In data set [4], the survival at 72 h, 5 µM came to 100%.
`COc1ccc(NC(=O)C(=O)c2c[nH]c3c(Cl)cccc23)cc1`: the concentration giving a half-maximal response (EC50) in data set [2] is 0.024 µM; in [6], 0.247 µM. The Activity entry is reported as “Non-toxic” in the data set with ScN2a, “Toxic” in the data set filed under Danio rerio [11] and “Non-toxic” in data set [5].
On to `Cc1ccc(NC(=O)C(=O)c2c[nH]c3c(Cl)cccc23)cc1`, for which the EC50 came out at 0.47 µM in data set [2] and 1.26 µM in data set [6]. Further, the mortality at 72 h, 5 µM in data set [3] is 20%. Further, the Activity result (in the data set on ScN2a; in data set [5]) was “Non-toxic” throughout. Also, the survival at 72 h, 5 µM in [4] turned out to be 100%.
Consider `O=C(Nc1ccc(-n2cccn2)cc1)C(=O)c1c[nH]c2cc(Cl)ccc12`, for which the remaining at 0.5 h in data set [1] was found to be 96.7%. Besides, the EC50 in data set [2] turned out to be 0.0061 µM; in [6], 0.175 µM. Further, the Activity result (in the data set with ScN2a; in [5]) was “Non-toxic” throughout. Also, the survival at 72 h, 5 µM in [4] came to 100%.
As for `O=C(Nc1ccc(-n2cccc2)cc1)C(=O)c1c[nH]c2ccccc12`, in data set [2], the EC50 turned out to be 0.006 µM. Besides, in [12], the solubility result was “Insoluble”. Further, the values for the Activity entry (in the data set with ScN2a; in the data set listed under Danio rerio [11]; in [5]) were “Non-toxic”, “Toxic” and “Non-toxic”, respectively.
Regarding `Cc1ccc(NC(=O)C(=O)c2c[nH]c3ccccc23)cc1`, in [1], the remaining at 0.5 h worked out at 64.9%. In addition, the EC50 in data set [2] worked out at 0.13 µM; in data set [6], 0.206 µM. Besides, the Activity result was “Non-toxic” in the data set listed under Danio rerio [13], “Non-toxic” with ScN2a, “Toxic” in the data set listed under Danio rerio [11] and “Non-toxic” in data set [5].
With `O=C(Nc1ccc(N2CCOCC2)cc1)C(=O)c1c[nH]c2ccccc12`, the concentration for a half-maximal effect (EC50) in data set [2] worked out at 0.009 µM; in data set [6] it was 0.065 µM. The mortality at 72 h, 5 µM in data set [3] was determined as 20%. In addition, the Activity entry is on record as “Non-toxic” in the data set on ScN2a, “Toxic” in the data set filed under Danio rerio [11] and “Non-toxic” in data set [5].
For the compound `O=C(Nc1ccc(-n2cccn2)cc1)C(=O)c1c[nH]c2ccccc12`, the remaining at 0.5 h in data set [1] came to 93.6%. Further, the EC50 in data set [2] came to 0.001 µM; in [6], 0.014 µM. In addition, the Activity result in the data set listed under Danio rerio [7] was “Non-toxic”; in the data set with ScN2a, “Non-toxic”; in the data set filed under Danio rerio [11], “Toxic”; in data set [5], “Non-toxic”; in the data set filed under Danio rerio [8] it was “Non-toxic”; in the data set listed under Danio rerio [9], “Non-toxic”. Also, the Activity result in the data set listed under Danio rerio [10] was “Non-toxic”. In addition, the solubility entry in data set [12] is given as “Insoluble”.
